Assay results from ChEMBL document CHEMBL3872252, “New bithiazolyl hydrazones: Novel synthesis, characterization and antitubercular evaluation” (Bioorg Med Chem Lett, 2017).
≈ marks a conversion by molar mass, not a printed value.

Experiments:
[1] = Cytotoxicity against human THP1 cells by MTT assay; type: toxicity, cell-based, THP-1; details: for GI50: THP1 cells; for GI90: thp-1
[2] = Antitubercular activity against Mycobacterium tuberculosis H37Ra ATCC 25177 active stage infected in human THP1 cells measured on day 8 by nitrate reductase assay; type: functional, THP-1; details: ATCC 25177, 192 h
[3] = test system: Bacillus subtilis; assay: Growth inhibition of Bacillus subtilis at 10 ug/ml; type: functional; details: read-out: GI
[4] = Selectivity index, ratio of GI50 for human MCF7 cells to MIC90 for Mycobacterium tuberculosis H37Ra ATCC 25177 active stage; type: toxicity, cell-based; details: read-out: Selectivity Index
Outline: (§1)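 Cytotoxicity was measured on human MCF-7, HCT116 and THP-1 cells by MTT assay, with paclitaxel as reference. GI50 is the concentration inhibiting 50% of cell growth. The selectivity index is GI50 for the given cell line divided by MIC90 for the given mycobacterial strain and stage.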

[5] = Antitubercular activity against Mycobacterium bovis BCG ATCC 35743 dormant stage measured on day 12 by nitrate reductase based two-fold dilution assay; type: functional, Mycobacterium bovis BCG str. ATCC 35743; details: Mycobacterium tuberculosis variant bovis BCG, ATCC 35743, 288 h
[6] = Selectivity index, ratio of GI50 for human HCT116 cells to MIC90 for Mycobacterium bovis BCG ATCC 35743 dormant stage; type: toxicity, cell-based, HCT-116; details: read-out: Selectivity Index
Outline: (§2)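 Cytotoxicity was measured on human MCF-7, HCT116 and THP-1 cells by MTT assay, with paclitaxel as reference. The selectivity index is GI50 for the given cell line divided by MIC90 for the given mycobacterial strain and stage.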

[7] = Antitubercular activity against Mycobacterium tuberculosis H37Ra ATCC 25177 dormant stage measured on day 12 by XTT reduction menadione based two-fold dilution assay; type: functional; details: ATCC 25177, 288 h
Outline: (§3)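 M. tuberculosis H37Ra ATCC 25177 was exposed to 0.7–100 μg/mL in two-fold steps (0.7, 1.5, 3.1 … 100). Active stage was read after 8 days and dormant stage after 12 days of incubation. Inhibition was read by XTT reduction menadione assay (XRMA), absorbance 470 nm. MIC90 is the concentration giving ≥90% inhibition (µg/mL).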

[8] = test system: Staphylococcus aureus; assay: Growth inhibition of Staphylococcus aureus at 30 ug/ml; type: functional; details: read-out: GI
[9] = Antitubercular activity against Mycobacterium tuberculosis H37Ra ATCC 25177 dormant stage infected in human THP1 cells measured on day 12 by nitrate reductase assay; type: functional, THP-1; details: ATCC 25177, 288 h
[10] = test system: Escherichia coli; assay: Growth inhibition of Escherichia coli at 10 ug/ml; type: functional; details: read-out: GI
[11] = Cytotoxicity against human HCT116 cells by MTT assay; type: toxicity, cell-based, HCT-116; details: for GI50: HCT116 cells; for GI90: hct-116
[12] = Selectivity index, ratio of GI50 for human MCF7 cells to MIC90 for Mycobacterium tuberculosis H37Ra ATCC 25177 dormant stage; type: toxicity, cell-based; details: read-out: Selectivity Index; outline: as §2
[13] = Selectivity index, ratio of GI50 for human THP1 cells to MIC90 for Mycobacterium bovis BCG ATCC 35743 active stage; type: toxicity, cell-based, THP-1; details: read-out: Selectivity Index; outline: as §1
[14] = Selectivity index, ratio of GI50 for human MCF7 cells to MIC90 for Mycobacterium bovis BCG ATCC 35743 dormant stage; type: toxicity, cell-based; details: read-out: Selectivity Index; outline: as §2
[15] = Selectivity index, ratio of GI50 for human HCT116 cells to MIC90 for Mycobacterium tuberculosis H37Ra ATCC 25177 active stage; type: toxicity, cell-based, HCT-116; details: read-out: Selectivity Index; outline: as §1
[16] = test system: Pseudomonas aeruginosa; assay: Growth inhibition of Pseudomonas aeruginosa at 30 ug/ml; type: functional; details: read-out: GI
[17] = Selectivity index, ratio of GI50 for human THP1 cells to MIC90 for Mycobacterium tuberculosis H37Ra ATCC 25177 dormant stage; type: toxicity, cell-based, THP-1; details: read-out: Selectivity Index; outline: as §2
[18] = Selectivity index, ratio of GI50 for human THP1 cells to MIC90 for Mycobacterium tuberculosis H37Ra ATCC 25177 active stage; type: toxicity, cell-based, THP-1; details: read-out: Selectivity Index; outline: as §1
[19] = Selectivity index, ratio of GI50 for human MCF7 cells to MIC90 for Mycobacterium bovis BCG ATCC 35743 active stage; type: toxicity, cell-based; details: read-out: Selectivity Index; outline: as §1
[20] = Antitubercular activity against Mycobacterium bovis BCG ATCC 35743 active stage measured on day 8 by nitrate reductase based two-fold dilution assay; type: functional, Mycobacterium bovis BCG str. ATCC 35743; details: Mycobacterium tuberculosis variant bovis BCG, ATCC 35743, 192 h
[21] = Cytotoxicity against human MCF7 cells by MTT assay; type: toxicity, cell-based; details: for GI50: MCF7 cells; for GI90: mcf7
[22] = test system: Staphylococcus aureus; assay: Growth inhibition of Staphylococcus aureus at 10 ug/ml; type: functional; details: read-out: GI
[23] = test system: Staphylococcus aureus; assay: Growth inhibition of Staphylococcus aureus at 3 ug/ml; type: functional; details: read-out: GI
Outline: (§4)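 Screened against Gram-negative E. coli and P. aeruginosa and Gram-positive S. aureus and B. subtilis. Compound was tested at 3 µg/ml, and the read-out is percent growth inhibition.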

[24] = Antitubercular activity against Mycobacterium tuberculosis H37Ra ATCC 25177 active stage measured on day 8 by XTT reduction menadione based two-fold dilution assay; type: functional; details: ATCC 25177, 192 h; outline: as §3
[25] = Selectivity index, ratio of GI50 for human HCT116 cells to MIC90 for Mycobacterium tuberculosis H37Ra ATCC 25177 dormant stage; type: toxicity, cell-based, HCT-116; details: read-out: Selectivity Index; outline: as §2
[26] = test system: Pseudomonas aeruginosa; assay: Growth inhibition of Pseudomonas aeruginosa at 3 ug/ml; type: functional; details: read-out: GI; outline: as §4
[27] = Selectivity index, ratio of GI50 for human THP1 cells to MIC90 for Mycobacterium bovis BCG ATCC 35743 dormant stage; type: toxicity, cell-based, THP-1; details: read-out: Selectivity Index; outline: as §2
[28] = Selectivity index, ratio of GI50 for human HCT116 cells to MIC90 for Mycobacterium bovis BCG ATCC 35743 active stage; type: toxicity, cell-based, HCT-116; details: read-out: Selectivity Index; outline: as §1
[29] = test system: Escherichia coli; assay: Growth inhibition of Escherichia coli at 30 ug/ml; type: functional; details: read-out: GI
[30] = test system: Bacillus subtilis; assay: Growth inhibition of Bacillus subtilis at 30 ug/ml; type: functional; details: read-out: GI
[31] = test system: Bacillus subtilis; assay: Growth inhibition of Bacillus subtilis at 3 ug/ml; type: functional; details: read-out: GI; outline: as §4
[32] = test system: Pseudomonas aeruginosa; assay: Growth inhibition of Pseudomonas aeruginosa at 10 ug/ml; type: functional; details: read-out: GI
[33] = test system: Escherichia coli; assay: Growth inhibition of Escherichia coli at 3 ug/ml; type: functional; details: read-out: GI; outline: as §4

Row | SMILES | GI50 [1] [µg/mL] | GI90 [1] [µg/mL] | MIC90 [2] [µg/mL] | inhibition of growth at 10 µg/mL [3] [%] | selectivity ratio [4] | IC50 [5] [µg/mL] | MIC90 [5] [µg/mL] | selectivity ratio [6] | IC50 [7] [µg/mL] | MIC90 [7] [µg/mL] | inhibition of growth at 30 µg/mL [8] [%] | MIC90 [9] [µg/mL] | inhibition of growth at 10 µg/mL [10] [%] | GI50 [11] [µg/mL] | GI90 [11] [µg/mL] | selectivity ratio [12] | selectivity ratio [13] | selectivity ratio [14] | selectivity ratio [15] | inhibition of growth at 30 µg/mL [16] [%] | further results
1 | C/C(=N\Nc1nc(-c2ccccc2)cs1)c1sc(-c2ccccc2)nc1C | > 100 | > 100 | 15.6 (≈ 39.9 µM) | 50.1 | 11 | 7.95 (≈ 20.4 µM) | 18.7 (≈ 47.9 µM) | 5 | 0.98 (≈ 2.51 µM) | 12.8 (≈ 32.7 µM) | 77.2 | 12 (≈ 30.7 µM) | 56.6 | > 100 | > 100 | 8 | 5 | 5 | 11 | 78.2 | selectivity ratio [17]: 8; selectivity ratio [18]: 11; selectivity ratio [19]: 5; IC50 [20]: 8.75 µg/mL (≈ 22.4 µM); MIC90 [20]: 21.2 µg/mL (≈ 54.3 µM); GI50 [21]: > 100 µg/mL; GI90 [21]: > 100 µg/mL; inhibition of growth at 10 µg/mL [22]: 53.6%; inhibition of growth at 3 µg/mL [23]: 11.6%; IC50 [24]: 0.17 µg/mL (≈ 0.435 µM); MIC90 [24]: 9.46 µg/mL (≈ 24.2 µM); selectivity ratio [25]: 8; inhibition of growth at 3 µg/mL [26]: 10.2%; selectivity ratio [27]: 5; selectivity ratio [28]: 5; inhibition of growth at 30 µg/mL [29]: 78.5%; inhibition of growth at 30 µg/mL [30]: 75.5%; inhibition of growth at 3 µg/mL [31]: 4.82%; inhibition of growth at 10 µg/mL [32]: 53.8%; inhibition of growth at 3 µg/mL [33]: 17.5%
2 | C/C(=N\Nc1nc(-c2ccc(Cl)cc2)cs1)c1sc(-c2ccccc2)nc1C | > 100 | > 100 | > 100 | 77.7 | 1 | 26.6 (≈ 62.5 µM) | 83.7 (≈ 197 µM) | 1 | 0.24 (≈ 0.565 µM) | > 100 | 89.2 | > 100 | 80.4 | > 100 | > 100 | 1 | 1 | 1 | 1 | 90.6 | selectivity ratio [17]: 1; selectivity ratio [18]: 1; selectivity ratio [19]: 1; IC50 [20]: 17 µg/mL (≈ 40 µM); MIC90 [20]: 77.8 µg/mL (≈ 183 µM); GI50 [21]: > 100 µg/mL; GI90 [21]: > 100 µg/mL; inhibition of growth at 10 µg/mL [22]: 79.3%; inhibition of growth at 3 µg/mL [23]: 67.1%; IC50 [24]: 0.12 µg/mL (≈ 0.282 µM); MIC90 [24]: > 100 µg/mL; selectivity ratio [25]: 1; inhibition of growth at 3 µg/mL [26]: 67.7%; selectivity ratio [27]: 1; selectivity ratio [28]: 1; inhibition of growth at 30 µg/mL [29]: 89.7%; inhibition of growth at 30 µg/mL [30]: 88.4%; inhibition of growth at 3 µg/mL [31]: 64.5%; inhibition of growth at 10 µg/mL [32]: 80.3%; inhibition of growth at 3 µg/mL [33]: 69.1%
